In brackets after ≈: the same amount, converted by molar mass. Activity calls are given as the source filed them. No cut-off for these calls is given here.
What was measured:
[1] = Displacement of [3H]-DTG from sigma 2 receptor guinea pig brain membranes incubated for 120 mins by scintillation counting method; set-up: species or system Cavia porcellus, Membrane
Procedure, shortened: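 Guinea pig brain membranes (360 µg protein) with 3 nM [3H]DTG and test compound (10^-5 to 10^-10 M) in 50 mM Tris-HCl pH 8.0, 120 min at room temperature, with 400 nM (+)-SKF10,047 masking σ1 sites. Nonspecific binding with 5 µM DTG; PEI-presoaked GF/B filtration, scintillation counting, Ki by EBDA/LIGAND.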

[2] = biological target: D(3) dopamine receptor (Rattus norvegicus, UniProt P19020); assay: Displacement of [3H]-7-OH-DPAT from dopamine D3 receptor in rat olfactory tubercle by scintillation counting method; assay type: tissue-based
[3] = test system: C6; assay: Induction of cell cycle arrest in rat C6 cells assessed as accumulation at G1 phase after 24 and 48 hrs by propidium iodide staining based flow cytometry; assay type: functional
Procedure, shortened: (§1)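 C6 cells at 5 µM. About 3 × 10^5 cells fixed in 70% cold ethanol overnight at 4 °C, then stained with 20 µg/mL PI plus 100 µg/mL RNase (final). 10^4 cells analysed by flow cytometry (linear FL3), with doublets excluded by FL3-Area/Width gating; G1, S and G2/M fractions taken from DNA content.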

[4] = test system: C6; assay: Cytotoxicity against rat C6 cells assessed as reduction in cell viability at 0.1 to 5 uM after 72 hrs by MTT assay; assay type: functional
Procedure, shortened: (§2)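 C6 cells (HAM'S F12, 10% FBS, 2 mM glutamine, 37 °C, 5% CO2) seeded at 5 × 10^4 cells/well and exposed to 0.1–5 µM for 24, 48 or 72 h. MTT reduction read at 570 nm; viability = A_sample/A_vehicle control × 100. Four independent experiments.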

[5] = test system: C6; assay: Antimigratory activity against rat C6 cells assessed as cell migration level at 5 uM after 24 hrs by transwell chamber assay (reference value: 60%); assay type: functional, cell-based
Procedure, shortened: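 C6 cells grown to 70-80% confluency, serum-starved 24 h, then seeded at 10^5 cells/mL in serum-free HAM'S F12 into the upper chamber of an 8 µm-pore transwell; lower chamber held medium with 5% FCS. Compounds (5 µM final) added 2 h after seeding; 24 h at 37 °C. Migrated cells methanol-fixed, DAPI-stained, counted in five fields, scaled to insert area, expressed as % of cells seeded.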

[6] = biological target: Sigma non-opioid intracellular receptor 1 (Cavia porcellus, UniProt Q60492); assay: Displacement of [3H]-(+)-pentazocine from sigma 1 receptor guinea pig brain membranes incubated for 150 mins by scintillation counting method; set-up: species or system Membrane
[7] = biological target: T1, Histone deacetylase (Rattus norvegicus) (UniProt Q6P6W3+Q99P99+Q99P96+Q4QQW4+Q99P97+Q5RJZ2+B1WBY8); assay: Inhibition of HDAC in rat C6 cells assessed as increase in histone H3 acetylation at 5 uM after 15 hrs by flow cytometry; assay type: cell-based
Procedure, shortened: (§3)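 C6 cells treated at 5 µM for 6, 15 or 24 h, with DMSO vehicle as control. Fixed in 1% paraformaldehyde, permeabilized with 0.1% Triton X-100, blocked in goat serum. Stained with anti-acetyl-H3 (Lys9) rabbit mAb (1:100, 1 h on ice), then FITC anti-rabbit IgG (20 µg/mL, 45 min). About 10000 events at 488 nm; acetylation quantified from MFI.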

[8] = test system: C6; assay: Induction of cell cycle arrest in rat C6 cells assessed as accumulation at G2/M phase after 24 and 48 hrs by propidium iodide staining based flow cytometry; assay type: functional; procedure, shortened: as §1
[9] = test system: C6; assay: Induction of cell cycle arrest in rat C6 cells assessed as accumulation at S phase after 24 and 48 hrs by propidium iodide staining based flow cytometry; assay type: functional; procedure, shortened: as §1
[10] = test system: C6; assay: Induction of cell cycle arrest in rat C6 cells assessed as increase in accumulation at S phase after 72 hrs by propidium iodide staining based flow cytometry; assay type: functional; procedure, shortened: as §1
[11] = test system: Plasma; assay: Stability in human plasma assessed pseudo-first-order rate constant at 1 mg/mL by HPLC method; assay type: ADME, cell-free
Procedure, shortened: (§4)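 Human or rat plasma, obtained from citrated blood (0.3% citric acid) centrifuged at 3000 × g, diluted to 80% with 0.02 M phosphate buffer pH 7.4, incubated with compound at 37 °C. Samples centrifuged at 5000 × g; supernatant analysed by RP-C18 HPLC; remaining intact compound plotted against time to obtain kobs and half-life.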

[12] = biological target: T1, Histone deacetylase (Rattus norvegicus); assay: Inhibition of HDAC in rat C6 cells assessed as increase in histone H3 acetylation at 5 uM after 6 hrs by flow cytometry (reference value: 4.5%); assay type: cell-based; set-up: scale not given: the % may be the effect or the level left; procedure, shortened: as §3
[13] = test system: C6; assay: Cytotoxicity against rat C6 cells assessed as reduction in cell viability at 0.1 to 5 uM after 24 hrs by MTT assay; assay type: functional, cell-based; procedure, shortened: as §2
[14] = test system: C6; assay: Induction of necrosis in rat C6 cells after 24 to 72 hrs by Annexin-V/propidium iodide staining based flow cytometry
[15] = test system: C6; assay: Induction of late apoptosis in rat C6 cells after 24 to 72 hrs by Annexin-V/propidium iodide staining based flow cytometry
[16] = test system: C6; assay: Cytotoxicity against rat C6 cells assessed as reduction in cell viability at 0.1 to 5 uM after 48 hrs by MTT assay; assay type: functional; procedure, shortened: as §2
[17] = test system: C6; assay: Cytotoxicity against rat C6 cells assessed as reduction in cell viability at 0.5 to 5 uM after 24 hrs by MTT assay; assay type: functional; procedure, shortened: as §2
[18] = Stability in rat plasma assessed half life at 1 mg/mL by HPLC method; assay type: ADME, cell-free; procedure, shortened: as §4
[19] = Stability in human plasma assessed half life at 1 mg/mL by HPLC method; assay type: ADME, cell-free; procedure, shortened: as §4
[20] = test system: Plasma; assay: Stability in rat plasma assessed pseudo-first-order rate constant at 1 mg/mL by HPLC method; assay type: ADME, cell-free; procedure, shortened: as §4
[21] = biological target: D(2) dopamine receptor (Rattus norvegicus, UniProt P61169); assay: Displacement of [3H]-spiperone from dopamine D2 receptor in rat striatum by scintillation counting method
[22] = test system: C6; assay: Induction of necrosis in rat C6 cells after 25 to 72 hrs by Annexin-V/propidium iodide staining based flow cytometry; assay type: functional; details: in the assay text read “24 to 72 hrs” for “25 to 72 hrs”
Procedure, shortened: (§5)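 C6 cells treated at 5 µM for 24, 48 and 72 h. 2.5 × 10^5 cells stained with Annexin-V-FITC (10 min, room temperature, dark), then PI 5 µg/mL. At least 10^4 events collected (FL1/FL3). Late apoptotic cells were Annexin-V+/PI+; necrotic cells were Annexin-V−/PI+.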

[23] = Stability in pH 1.3 0.02 M […] buffer containing 0.1% (v/v) Cremophor ELP assessed as half life […] by HPLC method; assay type: physicochemical
Procedure, shortened: (§6)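 Reaction started by adding 1 mL of a 10^-4 M acetonitrile stock to 10 mL of buffer at 37 ± 0.5 °C. Buffers: pH 7.4, 0.02 M phosphate; pH 1.3, 0.02 M chloridric; both with 0.1% (v/v) Cremophor ELP. Followed by RP-C18 HPLC; run in triplicate, with mean rate constants reported.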

[24] = Solubility in water at 50 mg incubated at 25 degC for 1 hr by HPLC method; assay type: physicochemical
[25] = Stability in pH 7.4 0.02 M phosphate buffer containing 0.1% (v/v) Cremophor ELP assessed as half life at […] by HPLC method; assay type: physicochemical; procedure, shortened: as §6
[26] = Effective permeability of the compound by PAMPA method; assay type: ADME; details: read-out: Peff
Procedure, shortened: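 PAMPA using a porcine polar brain lipid–impregnated filter. Donor: phosphate buffer pH 7.4/pH 6.5 with 500 µM compound and 20% iPrOH co-solvent; acceptor: same buffer. Incubated 18 h at room temperature; donor and acceptor concentrations measured by HPLC; Peff calculated from volumes, filter area (0.28 cm2) and time.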

[27] = test system: C6; assay: Drug metabolism in rat C6 cells assessed as metabolite formation at 5 uM incubated for 24 hrs at 37 degC by LC/MS spectrometry; assay type: ADME, cell-based; details: c6, 24 h
Procedure, shortened: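 Glioma C6 cells incubated with 5 µM for 24 h at 37 °C. Cell lysates (2 mg) analysed by LC-MS, compared with untreated control lysates, to detect metabolite ions.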

[28] = Stability in pH 1.3 0.02 M […] buffer containing 0.1% (v/v) Cremophor ELP assessed as pseudo-first-order rate constant […] by HPLC method; assay type: physicochemical; procedure, shortened: as §6
[29] = test system: C6; assay: Induction of late apoptosis in rat C6 cells after 25 to 72 hrs by Annexin-V/propidium iodide staining based flow cytometry; assay type: functional; details: in the assay text read “24 to 72 hrs” for “25 to 72 hrs”; procedure, shortened: as §5
[30] = Stability in pH 7.4 0.02 M phosphate buffer containing 0.1% (v/v) Cremophor ELP assessed as pseudo-first-order rate constant […] by HPLC method; assay type: physicochemical; procedure, shortened: as §6
[31] = biological target: T1, Histone deacetylase (Rattus norvegicus); assay: Inhibition of HDAC in rat C6 cells assessed as increase in histone H3 acetylation at 5 uM after 24 hrs by flow cytometry (reference value: 4.5%); assay type: cell-based; set-up: scale not given: the % may be the effect or the level left; procedure, shortened: as §3

D(3) dopamine receptor, sequence (P19020 whole entry): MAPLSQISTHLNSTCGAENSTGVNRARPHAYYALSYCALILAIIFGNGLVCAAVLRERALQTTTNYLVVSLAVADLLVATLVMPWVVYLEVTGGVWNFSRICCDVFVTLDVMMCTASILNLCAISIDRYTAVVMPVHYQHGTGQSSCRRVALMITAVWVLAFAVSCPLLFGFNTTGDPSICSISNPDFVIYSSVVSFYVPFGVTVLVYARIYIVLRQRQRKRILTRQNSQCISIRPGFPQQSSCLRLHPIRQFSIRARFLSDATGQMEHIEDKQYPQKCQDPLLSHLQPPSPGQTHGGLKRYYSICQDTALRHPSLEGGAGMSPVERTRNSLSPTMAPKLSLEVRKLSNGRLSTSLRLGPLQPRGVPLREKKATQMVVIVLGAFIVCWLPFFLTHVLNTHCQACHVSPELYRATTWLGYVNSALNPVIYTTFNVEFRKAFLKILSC
Sigma non-opioid intracellular receptor 1, sequence (Q60492 whole entry): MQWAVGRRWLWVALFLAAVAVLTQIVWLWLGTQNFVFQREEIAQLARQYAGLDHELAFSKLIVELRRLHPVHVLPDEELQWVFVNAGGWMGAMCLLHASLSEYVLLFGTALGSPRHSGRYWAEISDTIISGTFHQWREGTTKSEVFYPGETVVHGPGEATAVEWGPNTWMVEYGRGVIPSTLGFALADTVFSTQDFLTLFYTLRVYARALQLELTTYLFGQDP
D(2) dopamine receptor, sequence (P61169 whole entry): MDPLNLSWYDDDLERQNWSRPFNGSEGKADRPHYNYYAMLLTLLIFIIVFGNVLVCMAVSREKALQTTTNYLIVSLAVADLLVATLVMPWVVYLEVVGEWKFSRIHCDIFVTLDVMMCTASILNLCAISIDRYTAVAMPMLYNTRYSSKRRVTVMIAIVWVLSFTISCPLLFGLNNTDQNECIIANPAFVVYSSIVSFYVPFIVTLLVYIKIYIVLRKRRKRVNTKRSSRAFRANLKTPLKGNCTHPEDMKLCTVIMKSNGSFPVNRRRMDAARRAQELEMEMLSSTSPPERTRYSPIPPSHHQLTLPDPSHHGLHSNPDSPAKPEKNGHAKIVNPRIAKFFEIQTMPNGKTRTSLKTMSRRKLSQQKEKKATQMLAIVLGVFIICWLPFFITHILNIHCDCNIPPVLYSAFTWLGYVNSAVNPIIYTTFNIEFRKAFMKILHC

In the case of `O[C@H](CCCN1CCC(O)(c2ccc(Cl)cc2)CC1)c1ccc(F)cc1`, the Ki [1] is reported as 0.032 µM and the Ki [2] is reported as 1.28 µM.
In the case of `O=C(CCCN1CCC(O)(c2ccc(Cl)cc2)CC1)c1ccc(F)cc1` [HALOPERIDOL], the Ki [1] is reported as 0.018 µM.
With `O=C(CCCc1ccccc1)O[C@@H](CCCN1CCC(O)(c2ccc(Cl)cc2)CC1)c1ccc(F)cc1` the Activity [3] was “inactive”, the Ki [1] was 0.118 µM and the Activity [4] was 40%. The Activity [5] was “Active”, the Ki [6] was 0.23 µM and the Activity [7] was “inactive”. For the same molecule, the Activity [8] was “inactive”, the Ki [2] was over 5 µM and the Activity [9] was “inactive”. The Activity [10] was “Active”, the K [11] was 0.008 h⁻¹ and the Activity [12] was “inactive”. The Activity [13] was “Dose-dependent effect”, the Activity [14] was 25% and the Activity [15] was 25%. For the same molecule, the Activity [16] was 60%, the Activity [17] was 50% and the half-life at 1 mg/mL [18] was 0.224 h. For the same molecule, the half-life at 1 mg/mL [19] was 90.7 h, the K [20] was 3.09 h⁻¹ and the Ki [21] was over 5 µM.
Work on `Cc1ccccc1NC(=N)Nc1ccccc1C` [DITOLYLGUANIDINE] yielded a Ki [1] of 0.022 µM.
For `O=C(CCCc1ccccc1)OC(CCCN1CCC(O)(c2ccc(Cl)cc2)CC1)c1ccc(F)cc1` (racemic), the Activity [22] was 35%, the Activity [3] was “inactive” and the Activity [4] was 40%. The Activity [5] was “Active”, the Activity [7] was “inactive” and the half-life at 10000 µM [23] was 140 h. For the same molecule, the solubility at 1 h [24] was 1.2 µg/mL (≈ 2.29 µM), the Activity [8] was “inactive” and the half-life at 10000 µM [25] was 127 h. For the same molecule, the Papp [26] was 52.5 nm/s, the Activity [9] was “inactive” and the Drug metabolism [27] was “metabolite_detected”. The Activity [10] was “Active”, the K [11] was 0.008 h⁻¹ and the Activity [12] was 14%. For the same molecule, the Activity [13] was “Dose-dependent effect”, the IC50 ([13]; C6, 24 h) was 5 µM and the K [28] was 0.005 h⁻¹. It also gave an Activity [16] of 60%, a half-life at 1 mg/mL [18] of 0.108 h and a half-life at 1 mg/mL [19] of 92 h. It also gave an Activity [29] of 35%, a K [20] of 6.41 h⁻¹ and a K [30] of 0.005 h⁻¹.
In the case of `O=C(O)CCCc1ccccc1` [PHENYLBUTANOIC ACID], the Activity [3] is reported as “inactive”, the Activity [5] is reported as “inactive” and the Activity [7] is reported as “inactive”. The Activity [8] was “inactive”, the Activity [9] was “inactive” and the Activity [10] was “inactive”. For the same molecule, the Activity [12] was 14%.
With `OC(CCCN1CCC(O)(c2ccc(Cl)cc2)CC1)c1ccc(F)cc1` (racemic) [HYDROXYHALOPERIDOL] the Activity [3] was “inactive”, the Ki [1] was 0.002 µM and the Activity [5] was “inactive”. For the same molecule, the Activity [7] was “inactive”, the Activity [8] was “inactive” and the Activity [9] was “inactive”. The Activity [10] was “inactive”, the Activity [12] was “inactive” and the Activity [16] was “inactive”.
For `O=C(CCCc1ccccc1)O[C@H](CCCN1CCC(O)(c2ccc(Cl)cc2)CC1)c1ccc(F)cc1`, the Activity [22] was 40%, the Activity [31] was 7.2% and the Activity [3] was “inactive”. The Ki [1] was 0.0527 µM, the Activity [4] was 40% and the Activity [5] was “Active”. For the same molecule, the Ki [6] was 0.0875 µM, the Activity [7] was “inactive” and the Activity [8] was “inactive”. The Ki [2] was over 5 µM, the Activity [9] was “inactive” and the Activity [10] was “Active”. For the same molecule, the K [11] was 0.008 h⁻¹, the Activity [12] was 16.1% and the Activity [13] was “Dose-dependent effect”. The Activity [16] was 60%, the Activity [17] was 40% and the half-life at 1 mg/mL [18] was 0.312 h. The half-life at 1 mg/mL [19] was 84.3 h, the Activity [29] was 40% and the K [20] was 2.22 h⁻¹. The Ki [21] was over 5 µM.
`O[C@@H](CCCN1CCC(O)(c2ccc(Cl)cc2)CC1)c1ccc(F)cc1` gave a Ki [1] of 0.0098 µM and a Ki [2] of 0.353 µM.

Reference: ChEMBL document CHEMBL3392968 (Eur J Med Chem, 2015)
